The source made the active and inactive calls. The rule behind the calls is not given here.
How the values were obtained:
A549 [1] = assay: Induction of apoptotic morphological alterations in human A549 cells assessed as organellar membrane damage at IC50 after 24 hrs by transmission electron microscopy; assay type: functional, cell-based
Method in brief: (§1)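 Cells were fixed in 2.5% glutaraldehyde in 0.1 M PBS pH 7.4 and held overnight at 4 °C, then agar-embedded and post-fixed in 2% osmium tetroxide. They were dehydrated through graded ethanol, embedded in EPON 812, ultrathin-sectioned and examined by transmission electron microscopy.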

A549 [2] = assay: Induction of apoptotic morphological alterations in human A549 cells assessed as nuclear fragmentation at IC50 after 24 hrs by transmission electron microscopy; assay type: functional, cell-based; method in brief: as §1
C6 [3] = assay: Induction of mitochondrial membrane potential loss in rat C6 cells assessed as intact mitochondrial membrane potential at IC50 measured after 24 hrs by JC-1 staining based flow cytometric analysis (reference value: 80%); assay type: functional
Focal adhesion kinase 1 = Focal adhesion kinase 1 (Rattus norvegicus, UniProt O35346); assay: Inhibition of FAK phasphorylation at Tyr397 residues in rat C6 cells after 24 hrs by ELISA; assay type: cell-based
Method in brief: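 Cell-based colorimetric ELISA in C6 cells treated 24 h: cells were fixed in 4% formaldehyde for 20 min, quenched, and blocked for 1 h. Anti-FAK pTyr397, anti-FAK and anti-GAPDH primaries ran overnight at 4 °C, then HRP secondaries for 1.5 h and substrate for 30 min. OD450 was read in duplicate wells; pFAK was normalised to GAPDH. IC50 came from graphs of three concentrations.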

C6 [4] = assay: Induction of apoptosis in rat C6 cells assessed as viable cells at IC50 after 24 hrs by Annexin V-FITC/PI staining based flow cytometry (reference value: 90%); assay type: functional
A549 [5] = assay: Induction of apoptotic morphological alterations in human A549 cells assessed as DNA condensation at IC50 after 24 hrs by transmission electron microscopy; assay type: functional, cell-based; method in brief: as §1
A549 [6] = assay: Induction of apoptotic morphological alterations in human A549 cells assessed as membrane damage at IC50 after 24 hrs by transmission electron microscopy; assay type: functional, cell-based; method in brief: as §1
A549 [7] = assay: Induction of mitochondrial membrane potential loss in human A549 cells at IC50 measured after 24 hrs by JC-1 staining based flow cytometric analysis (reference value: 9.8%); assay type: functional
C6 [8] = assay: Induction of apoptotic morphological alterations in rat C6 cells assessed as organellar membrane damage at IC50 after 24 hrs by transmission electron microscopy; assay type: functional, cell-based; method in brief: as §1
A549 [9] = assay: Induction of apoptosis in human A549 cells assessed as caspase-3 positive cell level at IC50 after 24 hrs by FITC-A labeled flow cytometry (reference value: 2.1%); assay type: functional
C6 [10] = assay: Cytotoxicity against rat C6 cells assessed as decrease in cell viability after 24 hrs by MTT assay; assay type: functional, cell-based; conditions: C6, 24 h
Method in brief: (§2)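 Viability was read as cellular MTT reduction. Cisplatin and GSK690693 were run as reference controls. IC50 values were derived for each cell line.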

[11] = Selectivity index, ratio of IC50 for mouse NIH/3T3 cells to IC50 for rat C6 cells; assay type: toxicity; conditions: NIH/3T3 cells versus C6 cells, read-out: Ratio IC50
Method in brief: (§3)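 Selectivity index = IC50 for NIH/3T3 normal fibroblasts / IC50 for the cancer line (A549 or C6). […] An IC50 above 403.00 was taken as 403.00.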

C6 [12] = assay: Induction of apoptotic morphological alterations in rat C6 cells assessed as disruption of cellular organization at IC50 after 24 hrs by transmission electron microscopy; assay type: functional, cell-based; method in brief: as §1
C6 [13] = assay: Induction of apoptosis in rat C6 cells assessed as caspase-3 positive cell level at IC50 after 24 hrs by FITC-A labeled flow cytometry (reference value: 4.8%); assay type: functional
A549 [14] = assay: Induction of apoptotic morphological alterations in human A549 cells assessed as increase in large vacuoles in cytoplasm containing degraded cellular material at IC50 after 24 hrs by transmission electron microscopy; assay type: functional, cell-based; method in brief: as §1
[15] = target: RAC-alpha serine/threonine-protein kinase (Homo sapiens, UniProt P31749); assay: Inhibition of Akt in human A549 cells after 24 hrs by ELISA; assay type: cell-based
Method in brief: (§4)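 In-cell colorimetric ELISA: 10,000 cells/well were treated 24 h, then fixed in 4% formaldehyde for 15 min, permeabilised, quenched and blocked. Primary antibody ran overnight at 4 °C, then HRP conjugate for 30 min, then TMB; absorbance was read at 450 nm. Wells were in triplicate and blank-subtracted. Activity is relative to untreated cells; IC50 came from graphs of three concentrations.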

C6 [16] = assay: Induction of apoptosis in rat C6 cells assessed as caspase-3 negative cell level at IC50 after 24 hrs by FITC-A labeled flow cytometry (reference value: 96.4%); assay type: functional
C6 [17] = assay: Induction of apoptotic morphological alterations in rat C6 cells assessed as cell shrinkage at IC50 after 24 hrs by transmission electron microscopy; assay type: functional, cell-based; method in brief: as §1
A549 [18] = assay: Induction of mitochondrial membrane potential loss in human A549 cells assessed as intact mitochondrial membrane potential at IC50 measured after 24 hrs by JC-1 staining based flow cytometric analysis (reference value: 90.4%); assay type: functional
A549 [19] = assay: Induction of apoptotic morphological alterations in human A549 cells assessed as cell shrinkage at IC50 after 24 hrs by transmission electron microscopy; assay type: functional, cell-based; method in brief: as §1
C6 [20] = assay: Induction of apoptotic morphological alterations in rat C6 cells assessed as large vacuoles at IC50 after 24 hrs by transmission electron microscopy; assay type: functional, cell-based; method in brief: as §1
C6 [21] = assay: Induction of apoptotic morphological alterations in rat C6 cells assessed as chromatin condensation at IC50 after 24 hrs by transmission electron microscopy; assay type: functional, cell-based; method in brief: as §1
A549 [22] = assay: Induction of apoptosis in human A549 cells assessed as caspase-3 negative cell level at IC50 after 24 hrs by FITC-A labeled flow cytometry (reference value: 98.1%); assay type: functional
C6 [23] = assay: Induction of apoptotic morphological alterations in rat C6 cells assessed as membrane damage at IC50 after 24 hrs by transmission electron microscopy; assay type: functional, cell-based; method in brief: as §1
C6 [24] = assay: Induction of apoptotic morphological alterations in rat C6 cells assessed as DNA condensation at IC50 after 24 hrs by transmission electron microscopy; assay type: functional, cell-based; method in brief: as §1
C6 [25] = assay: Induction of mitochondrial membrane potential loss in rat C6 cells at IC50 measured after 24 hrs by JC-1 staining based flow cytometric analysis (reference value: 19.9%); assay type: functional
C6 [26] = assay: Induction of apoptotic morphological alterations in rat C6 cells assessed as rounding of cells at IC50 after 24 hrs by transmission electron microscopy; assay type: functional, cell-based; method in brief: as §1
A549 [27] = assay: Induction of apoptotic morphological alterations in human A549 cells assessed as disruption of cellular organization at IC50 after 24 hrs by transmission electron microscopy; assay type: functional, cell-based; method in brief: as §1
A549 [28] = assay: Cytotoxicity against human A549 cells assessed as decrease in cell viability after 24 hrs by MTT assay; assay type: functional, cell-based; conditions: A549, 24 h; method in brief: as §2
A549 [29] = assay: Induction of apoptotic morphological alterations in human A549 cells assessed as rounding of cells at IC50 after 24 hrs by transmission electron microscopy; assay type: functional, cell-based; method in brief: as §1
[30] = Selectivity index, ratio of IC50 for mouse NIH/3T3 cells to IC50 for human A549 cells; assay type: toxicity; conditions: NIH/3T3 cells versus A549 cells, read-out: Ratio IC50; method in brief: as §3
[31] = target: RAC-alpha serine/threonine-protein kinase (Rattus norvegicus, UniProt P47196); assay: Inhibition of Akt in rat C6 cells after 24 hrs by ELISA; assay type: cell-based; method in brief: as §4
A549 [32] = assay: Induction of apoptosis in human A549 cells assessed as viable cells at IC50 after 24 hrs by Annexin V-FITC/PI staining based flow cytometry (reference value: 89%); assay type: functional
C6 [33] = assay: Induction of apoptosis in rat C6 cells assessed as early/late apoptotic cells at IC50 after 24 hrs by Annexin V-FITC/PI staining based flow cytometry (reference value: 8%); assay type: functional
A549 [34] = assay: Induction of apoptosis in human A549 cells assessed as early/late apoptotic cells at IC50 after 24 hrs by Annexin V-FITC/PI staining based flow cytometry (reference value: 7.1%); assay type: functional
NIH3T3 = assay: Cytotoxicity against mouse NIH/3T3 cells assessed as decrease in cell viability after 24 hrs by MTT assay; assay type: cell-based; conditions: NIH3T3, 24 h; method in brief: as §2

Chain of Focal adhesion kinase 1 (O35346 whole entry): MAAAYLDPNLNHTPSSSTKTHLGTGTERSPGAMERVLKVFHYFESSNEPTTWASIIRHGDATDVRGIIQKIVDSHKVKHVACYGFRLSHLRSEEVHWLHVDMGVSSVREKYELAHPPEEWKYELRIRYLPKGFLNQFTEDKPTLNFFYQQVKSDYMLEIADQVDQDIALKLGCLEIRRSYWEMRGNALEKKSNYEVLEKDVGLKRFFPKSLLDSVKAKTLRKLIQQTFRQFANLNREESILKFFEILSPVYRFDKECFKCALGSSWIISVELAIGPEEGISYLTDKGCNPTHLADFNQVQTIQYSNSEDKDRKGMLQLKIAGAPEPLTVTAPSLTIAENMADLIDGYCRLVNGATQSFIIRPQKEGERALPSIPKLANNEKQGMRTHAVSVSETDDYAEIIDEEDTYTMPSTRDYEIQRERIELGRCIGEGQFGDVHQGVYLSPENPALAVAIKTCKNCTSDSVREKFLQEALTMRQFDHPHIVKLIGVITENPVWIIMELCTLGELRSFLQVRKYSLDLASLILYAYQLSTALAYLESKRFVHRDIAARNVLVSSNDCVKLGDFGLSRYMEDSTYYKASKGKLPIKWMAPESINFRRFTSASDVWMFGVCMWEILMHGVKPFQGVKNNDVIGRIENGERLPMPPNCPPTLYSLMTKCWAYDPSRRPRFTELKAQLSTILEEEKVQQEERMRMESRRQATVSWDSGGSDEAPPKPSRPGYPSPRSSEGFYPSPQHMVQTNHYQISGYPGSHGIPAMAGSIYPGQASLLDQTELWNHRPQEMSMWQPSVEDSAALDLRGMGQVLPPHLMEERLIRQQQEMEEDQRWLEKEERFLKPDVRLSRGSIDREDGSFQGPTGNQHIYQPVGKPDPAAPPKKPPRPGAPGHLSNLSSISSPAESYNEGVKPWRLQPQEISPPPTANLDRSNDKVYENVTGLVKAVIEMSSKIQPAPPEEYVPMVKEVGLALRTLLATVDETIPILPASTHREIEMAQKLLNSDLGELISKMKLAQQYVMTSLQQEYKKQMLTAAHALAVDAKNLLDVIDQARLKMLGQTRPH
Chain of RAC-alpha serine/threonine-protein kinase (Rattus norvegicus, UniProt P47196) (P47196 whole entry): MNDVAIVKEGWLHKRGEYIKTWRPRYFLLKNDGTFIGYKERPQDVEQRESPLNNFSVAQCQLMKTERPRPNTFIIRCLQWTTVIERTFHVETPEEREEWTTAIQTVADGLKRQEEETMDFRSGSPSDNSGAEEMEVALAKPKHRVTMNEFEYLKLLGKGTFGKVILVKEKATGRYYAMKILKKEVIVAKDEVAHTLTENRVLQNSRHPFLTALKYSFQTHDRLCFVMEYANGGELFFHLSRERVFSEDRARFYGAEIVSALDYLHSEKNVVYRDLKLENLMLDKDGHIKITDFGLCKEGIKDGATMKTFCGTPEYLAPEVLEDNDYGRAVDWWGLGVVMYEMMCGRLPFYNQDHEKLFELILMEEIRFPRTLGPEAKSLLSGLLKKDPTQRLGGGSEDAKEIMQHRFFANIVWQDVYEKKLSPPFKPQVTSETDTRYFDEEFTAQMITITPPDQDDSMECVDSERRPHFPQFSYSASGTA
Chain of RAC-alpha serine/threonine-protein kinase (Homo sapiens, UniProt P31749) (P31749 whole entry): as the sequence (P47196 whole entry) above, with N2S, E46D, S50A, R112K, T117E, A137S, T389K, N410G, D415H counted along it

Structure (SMILES): COc1ccc2nc(NC(=O)CSc3nnc(COc4ccc5c(c4)CCCC5)o3)sc2c1
- Activity (A549 [1]): Active
- Activity (A549 [2]): Active
- Activity (C6 [3]): 24.4%
- IC50 (Focal adhesion kinase 1): 19.5 µM
- Activity (C6 [4]): 92.3%
- Activity (A549 [5]): Active
- Activity (A549 [6]): Active
- Activity (A549 [7]): 27.9%
- Activity (C6 [8]): Active
- Activity (A549 [9]): 25%
- IC50 (C6 [10]): 4.63 µM
- selectivity ratio [11]: 20.4
- Activity (C6 [12]): Active
- Activity (C6 [13]): 33.9%
- Activity (A549 [14]): Active
- IC50 [15]: 27.5 µM
- Activity (C6 [16]): 69.8%
- Activity (C6 [17]): Active
- Activity (A549 [18]): 69.8%
- Activity (A549 [19]): Active
- Activity (C6 [20]): Active
- Activity (C6 [21]): Active
- Activity (A549 [22]): 76.4%
- Activity (C6 [23]): Active
- Activity (C6 [24]): Active
- Activity (C6 [25]): 74.4%
- Activity (C6 [26]): Active
- Activity (A549 [27]): Active
- IC50 (A549 [28]): 39.3 µM
- Activity (A549 [29]): Active
- selectivity ratio [30]: 2.4
- IC50 [31]: 2.6 µM
- Activity (A549 [32]): 71.7%
- Activity (C6 [33]): 5%
- Activity (A549 [34]): 12.2%
- IC50 (NIH3T3): 94.3 µM

Source: ChEMBL document CHEMBL4152328, “Design, synthesis, in vitro and in silico evaluation of a new series of oxadiazole-based anticancer agents as potential Akt and FAK inhibitors” (Eur J Med Chem, 2018)
